Source: PubChem BioAssay (several laboratories)
Most compounds without a hit are left out; they make up all but 2.9% or so of the library.
SENP8 block-1: SENP8 protease inhibitors, primary screen, biochemical, luminescence | Sentrin-specific protease 8 (Homo sapiens), Q96LD8 | purified SENP8, Z-RLRGG-aminoluciferin cleavage | inhibition, % at 10 µM | 330,000 tested, 1.2% active | AID 2540, 2010; in the data active = inhibition above about 50%
Target sequence (Q96LD8 whole entry, looked up): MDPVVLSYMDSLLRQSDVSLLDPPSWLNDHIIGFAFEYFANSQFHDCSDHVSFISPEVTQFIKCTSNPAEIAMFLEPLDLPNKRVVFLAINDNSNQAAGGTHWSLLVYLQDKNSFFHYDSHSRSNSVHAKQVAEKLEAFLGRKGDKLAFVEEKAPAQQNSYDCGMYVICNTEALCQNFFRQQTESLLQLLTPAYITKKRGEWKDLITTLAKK
HSP90 inh: HSP90 inhibitors, primary screen, cell lysate, luminescence; Heat shock protein HSP 90 (rabbit reticulocyte lysate; luciferase refolding); Rabbit reticulocyte lysate, luciferase refolding luminescence, 3 h; inhibition, % at 5.6 µM; 290,000 tested, 0.91% active; AID 1789, 2009;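 active = inhibition above the screen-wide mean plus 3 SD, computed separately per campaign, cut at about 16% in these data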;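 also: 0% = DMSO wells and 100% = 60 µM geldanamycin wells; inhibitors lower the luminescence because luciferase stays unfolded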
SENP7 inh: SENP7 protease inhibitors, primary screen, biochemical, luminescence, uHTS; Sentrin-specific protease 7 (Homo sapiens), Q9BQF6; recombinant SENP7, Z-RLRGG-aminoluciferin luminescence, 40 min; inhibition, % at 5 µM; 330,000 tested, 1.5% active;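 active = inhibition above about 50% at the single test dose, limit read from the data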;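 also: plate controls were DMSO with enzyme for no effect and no enzyme buffer wells for full effect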
SENP1 FRET inh: human SENP1 catalytic domain inhibitors, primary screen, biochemical, FRET, uHTS; inhibition, % at 10 µM; 360,000 tested, 0.21% active; recombinant SENP1 catalytic domain, CyPet-SUMO1-YPet FRET cleavage;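 active = inhibition at least 30% at 10 µM, raw YFP signal under a set limit, fluorescence ratio 0.5 to 1.5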;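 also: 0% = enzyme with DMSO and 100% = no enzyme wells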
Target sequence (Q9P0U3 419-644 limits assumed): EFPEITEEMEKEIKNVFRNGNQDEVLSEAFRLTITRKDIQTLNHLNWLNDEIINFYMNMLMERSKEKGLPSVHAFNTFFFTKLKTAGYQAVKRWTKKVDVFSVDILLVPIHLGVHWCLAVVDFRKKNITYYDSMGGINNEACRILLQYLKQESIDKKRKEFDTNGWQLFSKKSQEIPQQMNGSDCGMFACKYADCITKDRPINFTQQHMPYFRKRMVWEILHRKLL
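Assay system: hSENP1 catalytic domain, recombinant. Amount: SENP1 enzyme, 20 pM final. Schedule: 50 min reaction, RT, dark. Technique: FRET, CFP and YFP emission. Control set: no-enzyme wells low, DMSO-plus-enzyme wells high control.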
SENP6 block: SENP6 protease inhibitors, primary screen, biochemical, luminescence, uHTS | inhibition, % at 10 µM | Sentrin-specific protease 6 (Homo sapiens), Q9GZR1 | 330,000 tested, 1.8% active | Recombinant SENP6 catalytic domain, aminoluciferin luminescence;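 active = inhibition above about 50% at the single tested dose, limit read from the data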;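 also: plate controls were DMSO wells with enzyme for no effect and DMSO wells lacking enzyme for full effect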
SENP8 block-2: human SENP8 protease inhibitors, primary screen, biochemical, fluorescence, Nedd8 protein substrate, uHTS; 360,000 tested, 0.64% active; Sentrin-specific protease 8 (Homo sapiens), Q96LD8; recombinant SENP8; AID 602440, 2012; inhibition, % at 20 µM; in the data active = inhibition mostly above about 40%, no sharp cut-off; inactive = mostly below about 27%
SENP1 conf: human SENP1 catalytic domain inhibitors, confirmation, biochemical, FRET endpoint, single concentration; shares compounds with SENP1 FRET inh; recombinant SENP1, CyPet-SUMO1-YPet FRET cleavage; inhibition, % at 10 µM; 520 tested, 34% active; AID 651678, 2012; in the data active = inhibition mostly above about 35%, no sharp cut-off; inactive = mostly below about 32%;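 also: 0% = enzyme with DMSO and 100% = no enzyme control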
SENP1 kinetic: human SENP1 catalytic domain inhibitors, confirmation, biochemical, kinetic FRET, single concentration; 520 tested, 26% active; AID 651690, 2012; recombinant SENP1, CyPet-SUMO1-YPet FRET kinetic cleavage; shares compounds with SENP1 FRET inh; inhibition, % at 10 µM; in the data active = inhibition mostly above about 32%, no sharp cut-off; inactive = mostly below about 29%;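 also: 0% = DMSO with enzyme and 100% = no enzyme substrate only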
An asterisk follows results filed as active; . = no result given.

SMILES | SENP8 block-1 | HSP90 inh | SENP7 inh | SENP1 FRET inh | SENP6 block | SENP8 block-2 | SENP1 conf | SENP1 kinetic
COc1c(O)cccc1[C@H](O)C1CCN(CCc2ccc(F)cc2)CC1 | -5 | . | 1 | 30* | 2 | 16 | 5 | 11
Cc1c(C)c2ccc(OC(C)C(=O)NCc3ccccn3)cc2oc1=O (stereo not drawn) | 2 | 3 | 3 | -2 | 9 | -375 | . | .
CN1CCN(S(=O)(=O)c2ccc3c(c2)oc(=O)n3C)CC1 | -2 | -5 | 2 | 33* | -13 | 5 | 1 | 9
O=C(C[n+]1cc(Br)cc2ccccc21)c1ccc(Cl)cc1 | -4 | -3 | 11 | 44* | -14 | 2 | 9 | 6
O=C1NC[C@H](CCCCN2C[C@H](Cc3ccc(O)cc3)N(CCc3ccc(O)cc3)C(=O)C2=O)N(CCc2ccccc2)C1=O | . | . | . | 1 | . | 5 | . | .
Nc1ccccc1C=C1Cc2ccccc2C1=O | . | . | . | 56* | . | 11 | 10 | -5
Cc1ccc(-c2nc(N/N=C/c3cccc([N+](=O)[O-])c3)c3ccccc3n2)cc1 | -5 | 1 | -3 | 31* | 14 | 19 | 12 | 13
Cc1ccccc1NC(=O)c1cccc(C(=O)Nc2ccccc2C)n1 | -3 | 2 | -3 | 38* | 2 | 12 | -5 | -4
O=C1Nc2ccccc2C1(O)Cc1ccccn1 (stereo not drawn) | 2 | 10 | 9 | 4 | -9 | 10 | . | .
O=C(Nc1ccc2nc3n(c(=O)c2c1)CCCCC3)c1ccccc1[N+](=O)[O-] | 1 | -3 | 11 | 1 | -4 | 18 | . | .
NC(=S)c1cc2cc(Br)ccc2oc1=O | -6 | 1 | 3 | 45* | -15 | 22 | 67* | 51*
COc1ccccc1CC(NC(C)=O)C(=O)NC1CCN(C(=O)Nc2ccccc2F)CC1 (stereo not drawn) | -5 | 0 | -6 | 1 | 19 | 19 | . | .
CC1CCN(c2ccccc2NC(=O)c2ccc([N+](=O)[O-])o2)CC1 | -8 | -2 | -14 | 1 | 0 | 15 | . | .
Cc1ccc(NC(=O)c2cc(F)c(F)cc2Cl)nc1 | -8 | -3 | 4 | 3 | -14 | 4 | . | .
CC(=O)Nc1cc(-c2ccc(N3CCN(C)CC3)cc2)cn2c(-c3cccc(C(C)=O)c3)cnc12 | . | . | . | 37* | . | 3 | 20 | 13
CC1CCc2c(sc3ncnc(SCC(=O)N(C)C4CCS(=O)(=O)C4)c23)C1 (stereo not drawn) | 6 | . | -3 | 32* | 16 | 0 | 1 | 19
CC1CC(C)CN(CCCNS(=O)(=O)c2ccc3c(c2)oc(=O)n3C)C1 (stereo not drawn) | 0 | -7 | 2 | 33* | -2 | 2 | 8 | 6
C[C@@H](NC(=O)/C(C#N)=C/c1ccc(O)c(O)c1)c1ccccc1 | 3 | . | 2 | -74 | -4 | -50 | . | .
O=C(COC(=O)/C=C/c1ccc(F)cc1)Nc1nnc(-c2ccccc2)o1 | -6 | . | -7 | 1 | -23 | -6 | . | .
CCOC(=O)c1c(NC(=O)c2cc(-c3ccc(O)cc3)on2)sc(C(C)=O)c1C | 16 | -4 | -9 | 31* | 4 | -132 | -3 | -8
Cc1ccc(S(=O)(=O)c2c(C)cc(C)[nH]c2=O)c(C)c1 | -6 | -2 | 0 | -1 | -16 | -51 | . | .
COc1ccc(-c2cc(C(=O)N3CCCCCC3)no2)cc1OC | -15 | -3 | -5 | 2 | -13 | -2 | . | .
CCc1cccc(CC)c1-n1c(SCC(=O)N2CCc3ccccc3C2)nnc1-c1cccnc1 | -5 | -2 | -7 | 37* | 1 | 9 | 11 | 14
CC1CCN(C(=O)Cn2nnc(-c3ccc(N)cc3)n2)CC1 | 16 | 2 | -4 | 0 | 7 | 14 | . | .
Cc1nc(C)c(C(=O)OCC(=O)Nc2ccccc2SCC#N)s1 | 13 | . | -3 | 45* | -10 | 1 | 6 | 8
SMILES | SENP8 block-1 | HSP90 inh | SENP7 inh | SENP1 FRET inh | SENP6 block | SENP8 block-2 | SENP1 conf | SENP1 kinetic
O=C1C=Cc2ccccc2/C1=C/c1[nH]c(=O)[nH]c1O | 2 | -1 | -2 | 60* | 2 | -302 | 104* | 76*
CC(C)c1nnc(NC(=O)c2cc3cc(Br)ccc3oc2=O)s1 | 2 | 2 | 7 | -13 | 3 | 14 | . | .
FC(F)C(F)(F)Oc1cccc(Nc2nccn3c(-c4cccc5ccccc45)cnc23)c1 | . | . | . | -13 | . | -316 | . | .
O=C(C[n+]1cc(Br)cc2ccccc21)c1ccc(Br)cc1 | -5 | -6 | -8 | 52* | -13 | 5 | 14 | 8
CC(C)(C)S(=O)(=O)N1Cc2cc(=O)n(Cc3ccccc3)c(CCO)c2[C@H]1CCO | . | . | . | -8 | . | -220 | . | .
COc1ccc(N/N=C(/C)c2cnnc(-c3ccccc3)n2)cc1 | 1 | 4 | 3 | 66* | 5 | 36 | 10 | 10
O=c1[nH]c2cc3ccccc3cc2nc1-c1nnnn1C1CCCC1 | . | . | . | 70* | . | 24 | 125* | 78*
COC(=O)c1ccc(/C=C2\SC(=S)N(CCCC(=O)N3CCOCC3)C2=O)cc1 | . | . | . | 0 | . | 2 | . | .
COc1ccc(CN(C)C(=O)c2cccc(NS(=O)(=O)c3ccccc3)c2)cc1F | -14 | 3 | -3 | -2 | -10 | 4 | . | .
N#Cc1c(C(F)(F)F)cc(-c2ccc(Cl)c(Cl)c2)nc1SCCN1CCOCC1 | 3 | 0 | 9 | 38* | -2 | -72 | 26 | 23
O=c1[nH]c2cc3ccccc3cc2nc1-c1nnnn1Cc1ccccc1 | . | . | . | 41* | . | 1 | 80* | 50*
O=C(CNS(=O)(=O)c1ccc(Cl)c(C(F)(F)F)c1)NC1CCCCCC1 | -3 | . | -2 | 2 | 3 | -6 | . | .
CC(=O)Oc1ccc(N2C(=O)C3C(C2=O)C(C(=O)c2ccc(Cl)cc2)N2CCCC32)cc1 (stereo not drawn) | 4 | 0 | 2 | 61* | -13 | 3 | 86* | 45*
O=c1cc(-c2ccc(Br)cc2)[nH][nH]1 | -8 | 12 | 4 | 1 | 3 | 24 | . | .
CCCCN(C(=O)C1CC(=O)N(CCc2ccc(OC)c(OC)c2)C1)c1c(N)n(CC(C)C)c(=O)[nH]c1=O (stereo not drawn) | . | . | . | 2 | . | 8 | . | .
